From ChEMBL document CHEMBL1143811, “Bis-acridines as lead antiparasitic agents: structure-activity analysis of a discrete compound library in vitro” (Antimicrob Agents Chemother, 2007)
≈ marks a conversion by molar mass, not a printed value. Calls of active or inactive are those of the source. No cut-off for these calls is given here.

Assays:
Plasmodium falciparum [1] = test: Antimicrobial activity against chloroquine-sensitive Plasmodium falciparum 3D7 after 72 hrs; type: functional, organism-based; details: 3D7, 72 h
Plasmodium falciparum [2] = test: Antimicrobial activity against chloroquine-resistant Plasmodium falciparum W2 after 72 hrs; type: functional, organism-based; details: W2, 72 h
[3] = system: Trypanosoma brucei brucei; test: Antimicrobial activity against Trypanosoma brucei brucei clone 427-221a after 48 hrs; type: functional, organism-based
Summary of the method: (§1)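 Bloodstream-form T. b. brucei in Baltz medium (~10^4/ml) and HL-60 cells in RPMI 1640 (~10^5/ml), both with 16.7% FBS, were exposed 48 h at 37°C in 5% CO2 to compound up to 10 µM in 1% final DMSO. Live cells were hemocytometer-counted, by motility (trypanosomes) or trypan blue exclusion (HL-60). EC50 was taken by regression versus DMSO cultures from three experiments. MIC was the lowest fully lethal concentration, judged microscopically.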

[4] = (§2) Cytotoxicity against human HL60 cells; type: cell-based, HL-60; details: human, HL-60 cells; read-out: MIC; summary of the method: as §1
HL-60 = test: as §2; type: cell-based; details: Homo sapiens, HL-60; summary of the method: as §1
[5] = Selectivity index, ratio of EC50 for HL60 cells to EC50 for Trypanosoma brucei brucei clone 427-221a; type: functional, HL-60; summary of the method: as §1
[6] = Selectivity index, ratio of MIC for HL60 cells to MIC for Trypanosoma brucei brucei clone 427-221a; type: functional, HL-60; summary of the method: as §1
Leishmania donovani = test: Antileishmanial activity against Leishmania donovani MHOM/SD/00/1S-2D promastigotes assessed as parasite death at 10 uM after 72 hrs; type: functional
Summary of the method: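 Promastigotes seeded at 1.5 x 10^5 cells/ml in medium 199 with 10% heat-inactivated FBS. Compound added at a final 10 µM, in triplicate, in sealed flasks at 27°C for up to 7 days. Aliquots taken daily and viability read by CellTiter-Glo luminescence. Result given as percent reduction in viability relative to DMSO-treated cultures. Controls were K11777 or amphotericin B at 10 µM.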

Entamoeba histolytica = test: Antimicrobial activity against Entamoeba histolytica HM1 IMSS trophozoites after 48 hrs; type: functional, organism-based; details: 60 h, in the assay text read “60 hrs” for “48 hrs”
Summary of the method: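 Trophozoites were grown axenically in TYI-S-33 with 10% bovine adult serum and seeded at ~10^4 cells/well. Compound (range up to 10 µM) was added to 48-h log-phase cultures, then incubated 60 h at 37°C under anaerobic conditions. Viability was read by CellTiter-Glo luminescence. EC50 came from quadruplicate wells in two independent experiments.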

Trichomonas vaginalis [7] = test: Antimicrobial activity against Trichomonas vaginalis G3 assessed as parasite death at 10 uM after 24 hrs; type: functional
Summary of the method: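 G3 strain grown in Diamond's medium at 37°C. Assay culture set up as 0.5 ml dense culture diluted into 5.0 ml complete medium. Compound at a final 10 µM for 24 h at 37°C. Motile cells counted by hemocytometer. Result is percent dead parasites relative to DMSO-treated cultures, from five separate experiments. Controls were untreated, DMSO and metronidazole.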

[8] = Cytotoxicity against BALB/c mouse peritoneal macrophages at 10 uM after 48 hrs hrs; type: cell-based; details: macrophage
[9] = Cytotoxicity against BALB/c mouse peritoneal macrophages at 1 uM after 48 hrs hrs; type: cell-based; details: macrophage
Leishmania major [10] = test: Antileishmanial activity against Leishmania major MHOM/IL/81/FE/BNI amastigotes after 48 hrs at 1 uM; type: functional, organism-based
Summary of the method: (§3)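 Peritoneal macrophages from BALB/c mice (6-8 wk) adhered 2 h at 37°C, infected 24 h with stationary-phase L. major promastigotes at 10:1 parasite:macrophage, washed, then exposed 48 h to compound at 0.0001 to 10 µM. Intracellular amastigotes stained with acridine orange/ethidium bromide and counted by fluorescence microscopy; percent amastigotes cleared versus DMSO-treated cultures; three repeats.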

Schistosoma mansoni [11] = test: Antimicrobial activity against Schistosoma mansoni assessed as worm vitality at 3 uM after 4 hrs; type: functional, organism-based
Summary of the method: (§4)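 20-day-old worms were obtained by perfusion of BALB/c mice infected with 200 cercariae. About 20 worms/well were kept in Basch 169 with 10% bovine calf serum, preincubated 24 h at 37°C in 5% CO2, then exposed to 1, 3 or 6 µM. Vitality (feeding, flexing, gut peristalsis; death = nonmotile, shrunken, dark) was scored at 4 and 18 h in two experiments.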

Schistosoma mansoni [12] = test: Antimicrobial activity against Schistosoma mansoni assessed as worm vitality at 6 uM after 4 hrs; type: functional, organism-based; summary of the method: as §4
Plasmodium falciparum [13] = test: Antimalarial activity against chloroquine-resistant Plasmodium falciparum FcB1R after 72 hrs; type: functional, organism-based
[14] = system: Trypanosoma brucei brucei; test: Antimicrobial activity against Trypanosoma brucei brucei clone 427-221a at 1.56 uM; type: functional
MRC5 = test: Toxicity against human MRC5 cells at 3.13 uM; type: cell-based; details: mrc5, 3.13 µM
Leishmania major [15] = test: Antileishmanial activity against Leishmania major MHOM/IL/81/FE/BNI amastigotes after 48 hrs; type: functional, organism-based; summary of the method: as §3
J774 = test: Cytotoxicity against mouse J774 cells; type: cell-based
Trichomonas vaginalis [16] = test: Antimicrobial activity against Trichomonas vaginalis G3 assessed as parasite death at 1 uM after 24 hrs; type: functional

Row | Structure (SMILES) | EC50 (Plasmodium falciparum [1]) [nM] | EC50 (Plasmodium falciparum [2]) [nM] | EC50 [3] [nM] | MIC [3] [µM] | MCC [4] [µM] | EC50 (HL-60) [nM] | Ratio EC50 [5] | Ratio [6] | Activity (Leishmania donovani) [%] | EC50 (Entamoeba histolytica) [nM] | Activity (Trichomonas vaginalis [7]) [%] | Activity [8] | Activity [9] | Activity (Leishmania major [10]) | Activity (Schistosoma mansoni [11]) | Activity (Schistosoma mansoni [12]) | EC50 (Plasmodium falciparum [13]) [nM] | Activity [14] [%] | Activity (MRC5) [%] | further results
1 | COc1ccc2nc3cc(Cl)ccc3c(NCCOCCOCCNc3c4ccc(Cl)cc4nc4ccc(OC)cc34)c2c1 | 61 | 74 | 5.8 | 1 (≈ 0.632 µg/mL) | 10 | 3040 | 524 | 10 | 96 | 5000 | 75 | Toxic | Toxic | inactive | – | – | – | – | – | –
2 | COc1ccc2nc3cc(Cl)ccc3c(NCCNCCCNCCNc3c4ccc(Cl)cc4nc4ccc(OC)cc34)c2c1 | 105 | 136 | 1.3 | 1 (≈ 0.644 µg/mL) | 1 | 120 | 91 | 1 | 99 | 5000 | 75 | Toxic | Toxic | inactive | Active | Active | – | – | – | –
3 | COc1ccc2nc3cc(Cl)ccc3c(NCCCCNCCCNc3c4ccc(Cl)cc4nc4ccc(OC)cc34)c2c1 | 62 | 135 | 0.7 | 1 (≈ 0.629 µg/mL) | 10 | 144 | 209 | 10 | 96 | 5000 | 3 | Toxic | – | – | Active | Active | 61 | 100 | 100 | EC50 (Leishmania major [15]): 800 nM; Activity (J774): Toxic
4 | Cc1ncc([N+](=O)[O-])n1CCO [METRONIDAZOLE] | – | – | – | – | – | – | – | – | – | 2000 | – | – | – | – | – | – | – | – | – | Activity (Trichomonas vaginalis [16]): 100%
5 | COc1ccc2nc3cc(Cl)ccc3c(NCCCCN(CCCNc3c4ccc(Cl)cc4nc4ccc(OC)cc34)C(=O)[C@H](C)N)c2c1 | 310 | 303 | 0.9 | 1 (≈ 0.7 µg/mL) | 10 | 225 | 242 | 10 | 93 | 5000 | 80 | Toxic | Toxic | inactive | – | – | – | – | – | –
6 | COc1ccc2nc3cc(Cl)ccc3c(NCCCNCCCNc3c4ccc(Cl)cc4nc4ccc(OC)cc34)c2c1 | 127 | 180 | 1.1 | 1 (≈ 0.615 µg/mL) | 10 | 244 | 214 | 10 | 95 | 5000 | 23 | Toxic | Toxic | inactive | Active | Active | 55 | 100 | 100 | –
